Laboratory results taken from ChEMBL document CHEMBL2311303, “Synthesis and anticancer activity of a novel series of 9-O-substituted berberine derivatives: a lipophilic substitute role” (Bioorg Med Chem Lett, 2013).
Activity calls are given as the source filed them. No cut-off for these calls is given here.

Key:
HepG2 [1] = assay: Induction of apoptosis in human HepG2 cells assessed as early apoptotic cells at 0.25 uM after 24 hrs using annexin-V/FITC/propidium iodide staining by flow cytometry analysis (reference value: 2.05%); assay type: functional
Method in brief: (§1)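 HepG2 cells exposed for 24 h to 0.25, 0.5 or 1.0 µM, with vehicle alone as control. Cells then double-stained with annexin V-FITC/PI and analysed by flow cytometry. Quadrant read-out: annexin V-positive/PI-negative cells counted as early apoptotic.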

HepG2 [2] = assay: Induction of apoptosis in human HepG2 cells assessed as viable cells at 0.25 uM after 24 hrs using annexin-V/FITC/propidium iodide staining by flow cytometry analysis (reference value: 94.29%); assay type: functional; settings: HepG2, 24 h, read-out: Activity; method in brief: as §1
HepG2 [3] = assay: Induction of apoptosis in human HepG2 cells assessed as necrotic cells at 0.25 uM after 24 hrs using annexin-V/FITC/propidium iodide staining by flow cytometry analysis (reference value: 0.51%); assay type: functional; method in brief: as §1
HepG2 [4] = assay: Induction of apoptosis in human HepG2 cells assessed as morphological changes at 20 uM after 24 hrs using Hoechst 33258 staining by fluorescence microscopic analysis; assay type: functional, cell-based
Method in brief: (§2)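 HepG2 cells left untreated or exposed for 24 h, at 20 µM or at 0.5 or 1.0 µM depending on compound. Cells then stained with Hoechst 33258 and nuclear morphology examined by fluorescence microscopy at ×400.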

HT-29 [5] = assay: Cytotoxicity against human HT-29 cells after 48 hrs by MTT assay; assay type: functional, cell-based; settings: HT-29, 48 h
HT-29 [6] = assay: Cytotoxicity against human HT-29 cells after 24 hrs by MTT assay; assay type: functional, cell-based; settings: HT-29, 24 h
HepG2 [7] = assay: Cytotoxicity against human HepG2 cells after 24 hrs by MTT assay; assay type: functional, cell-based; settings: HepG2, 24 h
HepG2 [8] = assay: Cytotoxicity against human HepG2 cells after 48 hrs by MTT assay; assay type: functional, cell-based; settings: HepG2, 48 h
HepG2 [9] = assay: Induction of apoptosis in human HepG2 cells assessed as late apoptotic cells at 1 uM after 24 hrs using annexin-V/FITC/propidium iodide staining by flow cytometry analysis (reference value: 3.16%); assay type: functional; method in brief: as §1
HepG2 [10] = assay: Induction of apoptosis in human HepG2 cells assessed as early apoptotic cells at 1 uM after 24 hrs using annexin-V/FITC/propidium iodide staining by flow cytometry analysis (reference value: 2.05%); assay type: functional; method in brief: as §1
HepG2 [11] = assay: Induction of apoptosis in human HepG2 cells assessed as viable cells at 1 uM after 24 hrs using annexin-V/FITC/propidium iodide staining by flow cytometry analysis (reference value: 94.29%); assay type: functional; settings: HepG2, 24 h, read-out: Activity; method in brief: as §1
HepG2 [12] = assay: Induction of apoptosis in human HepG2 cells assessed as necrotic cells at 1 uM after 24 hrs using annexin-V/FITC/propidium iodide staining by flow cytometry analysis (reference value: 0.51%); assay type: functional; method in brief: as §1
HepG2 [13] = assay: Induction of apoptosis in human HepG2 cells assessed as late apoptotic cells at 0.5 uM after 24 hrs using annexin-V/FITC/propidium iodide staining by flow cytometry analysis (reference value: 3.16%); assay type: functional; method in brief: as §1
HepG2 [14] = assay: Induction of apoptosis in human HepG2 cells assessed as early apoptotic cells at 0.5 uM after 24 hrs using annexin-V/FITC/propidium iodide staining by flow cytometry analysis (reference value: 2.05%); assay type: functional; method in brief: as §1
HepG2 [15] = assay: Induction of apoptosis in human HepG2 cells assessed as viable cells at 0.5 uM after 24 hrs using annexin-V/FITC/propidium iodide staining by flow cytometry analysis (reference value: 94.29%); assay type: functional; settings: HepG2, 24 h, read-out: Activity; method in brief: as §1
HepG2 [16] = assay: Induction of apoptosis in human HepG2 cells assessed as necrotic cells at 0.5 uM after 24 hrs using annexin-V/FITC/propidium iodide staining by flow cytometry analysis (reference value: 0.51%); assay type: functional; method in brief: as §1
HepG2 [17] = assay: Induction of apoptosis in human HepG2 cells assessed as late apoptotic cells at 0.25 uM after 24 hrs using annexin-V/FITC/propidium iodide staining by flow cytometry analysis (reference value: 3.16%); assay type: functional; method in brief: as §1
HepG2 [18] = assay: Induction of apoptosis in human HepG2 cells assessed as morphological changes at 0.5 to 1 uM after 24 hrs using Hoechst 33258 staining by fluorescence microscopic analysis; assay type: functional, cell-based; method in brief: as §2
HepG2 [19] = assay: Ratio of berberine IC50 to compound IC50 for human HepG2 cells; assay type: functional
[20] = Cytotoxicity against mouse BNL-CL2 cells at 10 uM after 48 hrs by MTT assay; assay type: functional
HepG2 [21] = assay: Cytotoxicity against human HepG2 cells after 24 to 72 hrs by MTT assay; assay type: functional, cell-based
Method in brief: (§3)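 HepG2 cells exposed to a range of concentrations for 24, 48 and 72 h. Viability then read by MTT. Data are means ± SD of at least three replicates from three independent experiments.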

HepG2 [22] = assay: Cytotoxicity against human HepG2 cells by MTT assay; assay type: functional, cell-based; settings: TDE = time-dependent effect; method in brief: as §3

COc1ccc2cc3[n+](cc2c1OC)CCc1cc2c(cc1-3)OCO2.[Cl-] [BERBERINE CHLORIDE]
Activity (HepG2 [1]): 2.99%
viability at 0.25 µM (HepG2 [2]): 89.8%
Activity (HepG2 [3]): 0.84%
Activity (HepG2 [4]): Active
IC50 (HT-29 [5]): 8450 nM
IC50 (HT-29 [6]): > 20000 nM
IC50 (HepG2 [7]): 11200 nM
IC50 (HepG2 [8]): 8320 nM
Activity (HepG2 [9]): 5.51%
Activity (HepG2 [10]): 3.77%
viability at 1 µM (HepG2 [11]): 88.8%
Activity (HepG2 [12]): 1.88%
Activity (HepG2 [13]): 4.49%
Activity (HepG2 [14]): 4.39%
viability at 0.5 µM (HepG2 [15]): 90%
Activity (HepG2 [16]): 1.17%
Activity (HepG2 [17]): 6.4%

COc1ccc2cc3[n+](cc2c1OC/C=C(\C)CC/C=C(\C)CCC=C(C)C)CCc1cc2c(cc1-3)OCO2.[Br-]
Activity (HepG2 [1]): 1.66%
viability at 0.25 µM (HepG2 [2]): 91.4%
Activity (HepG2 [3]): 3.73%
Activity (HepG2 [18]): Active
Ratio IC50 (HepG2 [19]): 104
Activity [20]: <20%
Activity (HepG2 [21]): Dose-dependent effect
IC50 (HT-29 [5]): 270 nM
Activity (HepG2 [22]): tde
IC50 (HT-29 [6]): 1820 nM
IC50 (HepG2 [7]): 210 nM
IC50 (HepG2 [8]): 80 nM
Activity (HepG2 [9]): 11.28%
Activity (HepG2 [10]): 2.39%
viability at 1 µM (HepG2 [11]): 69.2%
Activity (HepG2 [12]): 17.08%
Activity (HepG2 [13]): 17.4%
Activity (HepG2 [14]): 8.71%
viability at 0.5 µM (HepG2 [15]): 71.4%
Activity (HepG2 [16]): 2.48%
Activity (HepG2 [17]): 3.2%

CCCCCCCCOc1c(OC)ccc2cc3[n+](cc12)CCc1cc2c(cc1-3)OCO2
IC50 (HT-29 [5]): 80 nM
IC50 (HT-29 [6]): 480 nM
IC50 (HepG2 [7]): 190 nM
IC50 (HepG2 [8]): 100 nM

COc1ccc2cc3[n+](cc2c1O)CCc1cc2c(cc1-3)OCO2 [BERBERRUBINE CHLORIDE]
IC50 (HT-29 [5]): > 50000 nM
IC50 (HT-29 [6]): > 50000 nM
IC50 (HepG2 [7]): > 50000 nM
IC50 (HepG2 [8]): > 50000 nM

CCCCOc1c(OC)ccc2cc3[n+](cc12)CCc1cc2c(cc1-3)OCO2
IC50 (HT-29 [5]): 870 nM
IC50 (HT-29 [6]): 4410 nM
IC50 (HepG2 [7]): 1810 nM
IC50 (HepG2 [8]): 970 nM

CCCCCCCCCCCCOc1c(OC)ccc2cc3[n+](cc12)CCc1cc2c(cc1-3)OCO2.[Br-]
Activity [20]: <20%
IC50 (HT-29 [5]): 280 nM
IC50 (HT-29 [6]): 930 nM
IC50 (HepG2 [7]): 260 nM
IC50 (HepG2 [8]): 100 nM

COc1ccc2cc3[n+](cc2c1OC/C=C(\C)CCC=C(C)C)CCc1cc2c(cc1-3)OCO2
IC50 (HT-29 [5]): 140 nM
IC50 (HT-29 [6]): 1210 nM
IC50 (HepG2 [7]): 210 nM
IC50 (HepG2 [8]): 170 nM

COc1ccc2cc3[n+](cc2c1OCC=C(C)C)CCc1cc2c(cc1-3)OCO2
IC50 (HT-29 [5]): 1750 nM
IC50 (HT-29 [6]): 10800 nM
IC50 (HepG2 [7]): 4670 nM
IC50 (HepG2 [8]): 3170 nM
